The values that follow come from ChEMBL document CHEMBL4334468, “Exploring Mitochondria-Mediated Intrinsic Apoptosis by New Phytochemical Entities: An Explicit Observation of Cytochrome c Dynamics on Lung and Melanoma Cancer Cells” (J Med Chem, 2019).

The test system of assay [1] is A-375. Nature of the assay: Cytotoxicity in human A375 cells assessed as reduction in cell viability incubated for 24 hrs by MTT assay. The format is functional, cell-based. The essentials: (§1)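 MTT viability assay on A375 melanoma, A549 lung adenocarcinoma and WI-38 normal lung fibroblast cells after 24 and 48 h treatment. IC50 values are in µM, expressed as mean ± SD.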
In general terms: Tetrazolium dyes change colour on reduction, which living cells bring about.

Assay [2] deals with A549. Put plainly: Cytotoxicity in human A549 cells assessed as reduction in cell viability incubated for 48 hrs by MTT assay. The format is functional, cell-based. The essentials:
as §1

In assay [3] the test system is A-375. Nature of the assay: Cytotoxicity in human A375 cells assessed as reduction in cell viability incubated for 48 hrs by MTT assay. It is filed as functional, cell-based. The essentials: as §1
Assay [4] has as its system WI-38. Nature of the assay: Cytotoxicity in human WI38 cells assessed as reduction in cell viability incubated for 24 hrs by MTT assay. The format is cell-based. The note with it: wi-38. The essentials:
as §1

Assay [5] has as its system WI-38. Nature of the assay: Cytotoxicity in human WI38 cells assessed as reduction in cell viability incubated for 48 hrs by MTT assay. It is filed as cell-based. The gist of the method:
as §1

Assay [6] deals with A549. Put plainly: Cytotoxicity in human A549 cells assessed as reduction in cell viability incubated for 24 hrs by MTT assay. It is filed as functional, cell-based. The gist of the method:
as §1

Setting [7] is: Homo sapiens, A-375, 24 h, read-out: IC50.
Where [8] appears, read: Homo sapiens, A549, 48 h, read-out: IC50.
Setting [9] is: Homo sapiens, A-375, 48 h, read-out: IC50.
[10] abbreviates: Homo sapiens, WI-38, 48 h, read-out: IC50.
[11] abbreviates: Homo sapiens, A549, 24 h, read-out: IC50.

Turning to `COc1cc(C2Oc3cc(-c4cc(=O)c5c(O)cc(O)cc5o4)ccc3OC2/C=C2/C(=O)ONC2C)ccc1O` (stereo unspecified), the IC50 (usually the concentration that inhibits the measured activity by half) is “Not Active” in the assay with A-375 [1] (a-375); “Not Active” with A549 [2] (a549); “Not Active” with A-375 [3] (a-375); “Non-Toxic” in the assay with WI-38 [4]; “Non-Toxic” in the assay with WI-38 [5] (wi-38); “Not Active” in the assay on A549 [6] (a549).
`COc1cc(C2Oc3cc(-c4cc(=O)c5c(O)cc(O)cc5o4)ccc3OC2c2cc(C(=O)NS(=O)(=O)c3ccc(Cl)cc3)on2)ccc1O` (stereo unspecified): the IC50 was 6.2 µM in the assay with A-375 [1] (setting [7]); 6.6 µM with A549 [2] (setting [8]); 4.2 µM in the assay with A-375 [3] (setting [9]); “Non-Toxic” in the assay with WI-38 [4]; 54.6 µM with WI-38 [5] (setting [10]); 8.7 µM in the assay with A549 [6] (setting [11]).
In the case of `COc1cc(C2Oc3cc(-c4cc(=O)c5c(O)cc(O)cc5o4)ccc3OC2c2cc(CO)on2)ccc1O` (stereo unspecified), the IC50 result with A-375 [1] (a-375) was “Not Active”; in the assay with A549 [2] (a549), “Not Active”; with A-375 [3] (setting [9]), 74.9 µM; with WI-38 [4], “Non-Toxic”; in the assay with WI-38 [5] (wi-38), “Non-Toxic”; in the assay with A549 [6] (a549), “Not Active”.
For `COc1cc(C2Oc3cc(-c4cc(=O)c5c(O)cc(O)cc5o4)ccc3OC2/C=C2/C(=O)ONC2C(F)(F)F)ccc1O` (stereo unspecified), the IC50 in the assay with A-375 [1] (setting [7]) is 2 µM; in the assay on A549 [2] (setting [8]), 16.4 µM; with A-375 [3] (setting [9]) it was 0.83 µM; with WI-38 [4] it was “Non-Toxic”; in the assay with WI-38 [5] (setting [10]), 95 µM; in the assay on A549 [6] (setting [11]) it was 2.1 µM.
Regarding `COc1cc(C2Oc3cc(-c4cc(=O)c5c(O)cc(O)cc5o4)ccc3OC2c2cc(C(C)(C)O)on2)ccc1O` (stereo unspecified), the half-maximal inhibitory concentration (IC50) in the assay on A-375 [1] (setting [7]) is 1.43 µM; in the assay on A549 [2] (setting [8]), 2.9 µM; with A-375 [3] (setting [9]), 0.65 µM; in the assay with WI-38 [4], “Non-Toxic”; in the assay on WI-38 [5] (wi-38), “Non-Toxic”; with A549 [6] (setting [11]), 4.8 µM.
Take `COc1cc(C2Oc3cc(-c4cc(=O)c5c(O)cc(O)cc5o4)ccc3OC2c2cc(C(=O)Nc3ccc(C(F)(F)F)cc3)on2)ccc1O` (stereo unspecified): the IC50 is 4 µM with A-375 [1] (setting [7]); 0.76 µM in the assay with A549 [2] (setting [8]); 0.95 µM with A-375 [3] (setting [9]); “Non-Toxic” in the assay on WI-38 [4]; “Non-Toxic” with WI-38 [5] (wi-38); 3.6 µM in the assay on A549 [6] (setting [11]).
Regarding `COc1cc(C2Oc3cc(-c4cc(=O)c5c(O)cc(O)cc5o4)ccc3OC2/C=C2/C(=O)ONC2c2ccc(C)cc2)ccc1O` (stereo unspecified), the IC50 with A-375 [1] (setting [7]) was 9.2 µM; in the assay on A549 [2] (setting [8]), 9 µM; in the assay on A-375 [3] (setting [9]), 6.7 µM; with WI-38 [4], “Non-Toxic”; in the assay on WI-38 [5] (wi-38), “Non-Toxic”; with A549 [6] (setting [11]), 12.7 µM.
For `COc1cc(C2Oc3cc(-c4cc(=O)c5c(O)cc(O)cc5o4)ccc3OC2C=O)ccc1O` (stereo unspecified), the IC50 in the assay with A-375 [1] (setting [7]) was 63 µM; with A549 [2] (setting [8]) it was 87.8 µM; in the assay on A-375 [3] (setting [9]), 43.8 µM; in the assay on WI-38 [4], “Non-Toxic”; in the assay on WI-38 [5] (wi-38) it was “Non-Toxic”; with A549 [6] (setting [11]), 96 µM.
As for `COc1cc(C2Oc3cc(-c4cc(=O)c5c(O)cc(O)cc5o4)ccc3OC2/C=C2/C(=O)ONC2c2ccc(F)cc2)ccc1O` (stereo unspecified), the IC50 with A-375 [1] (setting [7]) was 13.7 µM; in the assay with A549 [2] (setting [8]), 7.5 µM; with A-375 [3] (setting [9]) it was 7.9 µM; in the assay with WI-38 [4], “Non-Toxic”; in the assay on WI-38 [5] (wi-38) it was “Non-Toxic”; in the assay on A549 [6] (setting [11]), 1.4 µM.
Regarding `COc1cc(C2Oc3cc(-c4cc(=O)c5c(O)cc(O)cc5o4)ccc3OC2c2noc(C)c2CO)ccc1O` (stereo unspecified), the IC50 is 68.7 µM with A-375 [1] (setting [7]); 51 µM in the assay with A549 [2] (setting [8]); 46.5 µM in the assay on A-375 [3] (setting [9]); “Non-Toxic” with WI-38 [4]; “Non-Toxic” in the assay on WI-38 [5] (wi-38); 68 µM in the assay on A549 [6] (setting [11]).
In the case of `COc1cc(C2Oc3cc(-c4cc(=O)c5c(O)cc(O)cc5o4)ccc3OC2/C=C2/C(=O)ONC2c2ccc(Cl)cc2)ccc1O` (stereo unspecified), the IC50 was 1.2 µM with A-375 [1] (setting [7]); 1.2 µM in the assay with A549 [2] (setting [8]); 0.94 µM in the assay with A-375 [3] (setting [9]); “Non-Toxic” in the assay with WI-38 [4]; “Non-Toxic” with WI-38 [5] (wi-38); 2 µM in the assay with A549 [6] (setting [11]).
